Entries after “also recorded” stand apart in the source; their conditions may differ.
Legend:
[1] = tested on: Chinese patients with type 2 diabetes; test: Safety and tolerability; format: in vivo, human; conditions: during the study
Procedure, shortened: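 Adults aged 20–70 with T2D and BMI ≥ 23.0 kg/m2 received once-weekly SC test compound or placebo, followed by 4 weeks of follow-up. AEs were recorded on an electronic CRF with investigator-assessed relatedness. TEAEs were events arising or worsening after treatment start. Also collected: laboratory values, vital signs, ECG, injection-site reactions and hypoglycaemia (glucose ≤ 70.0 mg/dL, graded per International Hypoglycaemia Study Group). All enrolled patients were included.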

[2] = Tirzepatide plasma pharmacokinetics after multiple SC doses; format: in vivo, human; conditions: Chinese patients with T2D, QW SC 2.5–15.0 mg
Procedure, shortened: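 Plasma test compound concentrations were measured after once-weekly SC doses escalated from 2.5 mg by 2.5 mg every 4 weeks, to 10.0 mg or 15.0 mg. Cmax, AUC, Tmax and T½ were derived. T½ was calculated over periods both shorter and longer than the resulting T½. Patients with ≥1 dose and evaluable data were analysed.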

[3] = tested on: Chinese patients with type 2 diabetes; test: Pharmacodynamics: change from baseline in HbA1c, FPG, 7-point SMBG, meal intake; format: in vivo, human; conditions: both tirzepatide groups; not apparent in placebo
[4] = tested on: Chinese patients with type 2 diabetes; test: Immunogenicity: anti-drug antibodies; format: in vivo, human
Procedure, shortened: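 Randomised 5:1, double-blind, placebo-controlled. Test compound or placebo given once weekly SC, starting at 2.5 mg and rising 2.5 mg every 4 weeks to 10.0 or 15.0 mg. Frequency and percentage of patients with pre-existing and treatment-emergent ADAs were recorded. Treatment-induced meant a titer twofold/1-dilution above the minimum required dilution with no baseline ADA. Treatment-boosted meant a fourfold/2-dilution titer rise over a positive baseline.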

[5] = global and Japanese patient populations, single and multiple doses; cited from earlier work
[6] = all 20 patients treated with tirzepatide, treatment-induced

Compound: CC[C@H](C)[C@H](NC(=O)[C@H](CC(C)C)NC(=O)[C@H](Cc1c[nH]c2ccccc12)NC(=O)[C@H](CCC(N)=O)NC(=O)[C@@H](NC(=O)[C@H](Cc1ccccc1)NC(=O)[C@H](C)NC(=O)[C@H](CCCCNC(=O)COCCOCCNC(=O)COCCOCCNC(=O)CC[C@H](NC(=O)CCCCCCCCCCCCCCCCCCC(=O)O)C(=O)O)NC(=O)[C@H](CCC(N)=O)NC(=O)[C@H](C)NC(=O)[C@@H](NC(=O)[C@H](CCCCN)NC(=O)[C@H](CC(=O)O)NC(=O)[C@H](CC(C)C)NC(=O)C(C)(C)NC(=O)[C@@H](NC(=O)[C@H](CO)NC(=O)[C@H](Cc1ccc(O)cc1)NC(=O)[C@H](CC(=O)O)NC(=O)[C@H](CO)NC(=O)[C@@H](NC(=O)[C@H](Cc1ccccc1)NC(=O)[C@@H](NC(=O)CNC(=O)[C@H](CCC(=O)O)NC(=O)C(C)(C)NC(=O)[C@@H](N)Cc1ccc(O)cc1)[C@@H](C)O)[C@@H](C)O)[C@@H](C)CC)[C@@H](C)CC)C(C)C)C(=O)N[C@@H](C)C(=O)NCC(=O)NCC(=O)N1CCC[C@H]1C(=O)N[C@@H](CO)C(=O)N[C@@H](CO)C(=O)NCC(=O)N[C@@H](C)C(=O)N1CCC[C@H]1C(=O)N1CCC[C@H]1C(=O)N1CCC[C@H]1C(=O)N[C@@H](CO)C(N)=O [Tirzepatide, tirzepatide]
- deaths or SAEs in patients receiving tirzepatide ([1]; both tirzepatide groups): no serious adverse events reported; also recorded: No deaths or SAEs occurred
- changes in vital signs measurements [1]: No clinically meaningful changes
- T½, range of values across weeks and cohorts [2]: 124 to 145 h
- meal intake between baseline and end of study [3]: trend towards a decrease
- ADA-positive patients post-baseline, number ([4]; 2.5–10.0 mg group): five
- ADA-positive patients post-baseline, number ([4]; 2.5–15.0 mg group): three
- ADA-positive patients post-baseline, number [4, 6]: Eight
- ADA-positive patients post-baseline, percentage [4, 6]: 40%
- ADAs at baseline ([4]; baseline): No ADAs were detected
- impact of ADA-positive status on safety, PK and PD ([4]; in vivo): no apparent impact
- median Tmax range [5]: 24 to 48 h
